Experimental data: ChEMBL document CHEMBL1138783, “Subtype selective substrates for histone deacetylases” (J Med Chem, 2004)
Square brackets hold non-standard residues; d marks the D form. Peptide text beside a SMILES is read from it. * marks the point of attachment. Asu = N[C@@H](CCCCCC(=O)O)C(=O)O; Aib = CC(C)(N)C(=O)O; NHOH = ON*

Experiments:
Histone deacetylase [1] = test: Inhibitory activity against rat liver Histone deacetylase with substrate 3a
Histone deacetylase [2] = test: Inhibitory activity against rat liver Histone deacetylase with substrate 3b
Histone deacetylase [3] = test: Inhibitory activity against rat liver Histone deacetylase with substrate 5b
[4] = test system: histone deacetylase (HDAC); test: Percent conversion by rat liver histone deacetylase (HDAC) was determined after 1 h; type: ADME; settings: read-out: Conversion
Summary of the method: (§1)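 Deacetylase from rat liver, purified by ammonium sulfate precipitation and Q-sepharose NaCl-gradient chromatography (class I and II subtypes), in phosphate buffer pH 7.9 (EDTA, NaCl, glycerol, 2-mercaptoethanol). Enzyme preincubated 15 min at 4 °C, then run at 37 °C with candidate substrate and 7-hydroxycoumarin internal standard. Stopped with HCl/sodium acetate, ethyl acetate extraction, reversed-phase HPLC with fluorescence detection. Conversion taken against no-enzyme control. Duplicates.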

[5] = test system: histone deacetylase (HDAC); test: Percent conversion by rat liver histone deacetylase (HDAC) was determined after 2 h; type: ADME; settings: read-out: Conversion; summary of the method: as §1
[6] = test system: histone deacetylase (HDAC); test: Percent conversion by rat liver histone deacetylase (HDAC) was determined after 3 h; type: ADME; settings: read-out: Conversion; summary of the method: as §1
[7] = test system: histone deacetylase (HDAC); test: Percent conversion by rat liver histone deacetylase (HDAC) was determined after 24 h; type: ADME; settings: read-out: Conversion; summary of the method: as §1
[8] = test system: histone deacetylase (HDAC); test: Percent conversion by rat liver histone deacetylase (HDAC) was determined after 6 h; type: ADME; settings: read-out: Conversion; summary of the method: as §1
[9] = test system: HDAC6/HDAC1 (Homo sapiens); test: Selectivity ratio for Histone deacetylase 6 versus Histone deacetylase 1
Histone deacetylase [10] = test: Inhibitory concentration against rat liver histone deacetylase (HDAC) with substrate 5a
Histone deacetylase [11] = test: Inhibitory concentration against rat liver histone deacetylase (HDAC) with substrate 3a

IC50 (Histone deacetylase [1]) [nM]	IC50 (Histone deacetylase [2]) [nM]	IC50 (Histone deacetylase [3]) [nM]	metabolised at 1 h [4] [%]	metabolised at 2 h [5] [%]	metabolised at 3 h [6] [%]	metabolised at 24 h [7] [%]	metabolised at 6 h [8] [%]	Selectivity [9]	IC50 (Histone deacetylase [10]) [nM]	IC50 (Histone deacetylase [11]) [nM]	SMILES
137	226	21.2	–	–	–	–	–	–	–	–	CC1(C)NC(=O)[C@H](CCCCCC(=O)NO)NC(=O)[C@H]2CCCN2C(=O)[C@H](Cc2ccccc2)NC1=O (cyclo([Aib]F[dP][Asu](NHOH)))
–	–	–	47	74	78	90	86	–	–	–	CC(=O)NCCCC[C@H](NC(=O)OCC1c2ccccc2-c2ccccc21)C(=O)Nc1ccc2c(C)cc(=O)oc2c1
–	–	–	0	1	12	48	21	–	–	–	CCCC(=O)NCCCC[C@H](NC(=O)OCc1ccccc1)C(=O)Nc1ccc2c(C)cc(=O)oc2c1
–	–	–	0	0	0	0	0	–	–	–	Cc1cc(=O)oc2cc(NC(=O)[C@H](CCCCNC(=O)Cc3ccccc3)NC(=O)OCc3ccccc3)ccc12
–	–	–	67	87	93	100	96	–	–	–	CC(=O)NCCCC[C@H](NC(=O)OCc1ccccc1)C(=O)Nc1ccc2c(C)cc(=O)oc2c1
55.7	80.4	6.29	–	–	–	–	–	34	–	–	CC[C@@H](C)[C@@H]1NC(=O)[C@@H](Cc2ccc(OC)cc2)NC(=O)[C@H](CCCCCC(=O)NO)NC(=O)[C@H]2CCCN2C1=O
–	–	–	30	43	47	96	68	–	–	–	CC(=O)NCCCC[C@H](NC(=O)OC(C)(C)C)C(=O)Nc1ccc2c(C(F)(F)F)cc(=O)oc2c1
–	–	–	16	41	57	64	54	–	–	–	Cc1cc(=O)oc2cc(NC(=O)[C@H](CCCCNC(=O)C(F)(F)F)NC(=O)OCc3ccccc3)ccc12
349	411	65.6	–	–	–	–	–	–	–	–	O=C(CCCCC[C@@H]1NC(=O)[C@H]2CCCN2C(=O)[C@H](Cc2ccccc2)NC(=O)[C@H](Cc2ccccc2)NC1=O)NO
256	488	241	–	–	–	–	–	–	–	–	CN(C)c1ccc(C(=O)NCCCCCCCC(=O)NO)cc1
–	–	–	–	–	–	–	–	–	640	216	CN(C)c1ccc(C(=O)NCCCCCC(=O)NO)cc1
–	–	–	0	9	0	14	3	–	–	–	CC(=O)NCCCC[C@@H](NC(=O)OCc1ccccc1)C(=O)Nc1ccc2c(C)cc(=O)oc2c1
–	–	–	20	33	47	87	74	–	–	–	CCC(=O)NCCCC[C@H](NC(=O)OCc1ccccc1)C(=O)Nc1ccc2c(C)cc(=O)oc2c1

SMILES	IC50 (Histone deacetylase [1]) [nM]	IC50 (Histone deacetylase [2]) [nM]	IC50 (Histone deacetylase [3]) [nM]	metabolised at 1 h [4] [%]	metabolised at 2 h [5] [%]	metabolised at 3 h [6] [%]	metabolised at 24 h [7] [%]	metabolised at 6 h [8] [%]	Selectivity [9]	IC50 (Histone deacetylase [10]) [nM]	IC50 (Histone deacetylase [11]) [nM]
CN(C)c1ccc(C(=O)NCCCCCCC(=O)NO)cc1	78.2	148	3512	–	–	–	–	–	–	–	–
CC(=O)NCCCC[C@H](NC(=O)OC(C)(C)C)C(=O)Nc1ccc2c(C)cc(=O)oc2c1	–	–	–	38	60	70	100	91	–	–	–
